# Assay outcomes: PubChem, several laboratories
# Sampled rows, rich in hits. Any-hit rate of the full collection: about 2.9%.
# Dynein transport – inhibitors of GR-EGFP nuclear translocation, primary screen, dynein cargo transport inhibitor project, imaging, high-content, 3617.4 mouse cells. AID 1381, 2008. test concentration mostly 20 µM; stimulated with dexamethasone, 1 µM; stronger effect = lower value. z-score, hits read low. 220,000 tested, 0.47% active;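 active = plate z-score of nuclear minus cytoplasmic receptor signal below a set negative limit, without overly bright fluorescence or cell loss, cut at about -3.5 in these data, passing the limit was not always enough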;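 note: z-score of nuclear minus cytoplasmic ring GR-EGFP intensity difference per well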
#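 Schedule: 48 h induction, then 1 h compound, then 30 min agonist, 37 °C. Buffer or medium: tetracycline-free induction medium containing charcoal-stripped FBS. Reagent: 1.0 µM final dexamethasone stimulus. Evaluation: nuclear versus cytoplasmic GR-EGFP signal, averaged per well. Signal: high-content fluorescence imaging after fixation.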
# MEKK2 WT-MEK5 – modulators of MEK5 binding to wildtype MEKK2, primary screen, biochemical, multiplex bead flow cytometry, Alexa488-MEK5 | 290,000 tested, 1.1% active | AID 1531, 2009 | binding response (% of control), % at 10 µM | Mitogen-activated protein kinase kinase kinase 2 (Homo sapiens), Q9Y2U5 | Alexa488-MEK5 binding to MEKK2 WT; actives lie on both sides; in the data active = binding response below about 67% or above about 130%
# ATG4B inh – ATG4B protease inhibitors, primary screen, biochemical, fluorescence, uHTS; 340,000 tested, 0.51% active; inhibition, % at 8.33 µM; ATG4B cleavage of LC3-PLA2, NBD-HPC fluorescence, 1 h; Cysteine protease ATG4B (Homo sapiens), Q9Y4P1; in the data active = inhibition above about 40%
# B2AR ag – beta2AR agonists driving receptor internalization, primary screen, cell-based, FAP fluorogen, flow cytometry; Beta-2 adrenergic receptor (Homo sapiens), P07550; Am2.2-beta2AR cells; response, % (test concentration not listed); 340,000 tested, 0.43% active; AID 504454, 2011;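 active = response above a set limit, near 3 SD of response in nonfluorescent compounds, cut at about 42% in these data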
# MEKK2 mut-MEK5 – MEK5 binding signal on mutant MEKK2 PB1, primary screen, biochemical, multiplex bead flow cytometry, Alexa488-MEK5; Alexa488-MEK5 binding to MEKK2 mutant; percent response, % at 10 µM; 290,000 tested, 0.35% active; in the data active = percent response above about 24%, passing the limit was not always enough
# MEKK3 PB1 HTS – modulators of MEKK3-MEK5 PB1 binding, primary screen, biochemical, wildtype MEKK3, multiplex bead flow cytometry, Alexa488-MEK5; binding response (% of control), % at 10 µM; bead-based flow cytometry, Alexa488-MEK5 binding to MEKK3; actives lie on both sides; 0 = blocked by unlabeled MEK5, 100 = vehicle; 290,000 tested, 1.4% active; Mitogen-activated protein kinase kinase kinase 3 (Homo sapiens), Q99759;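 active = binding response more than 3 SD above or below the average of its plate-row segment, actives on both sides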;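 note: Alexa488 bead fluorescence after subtracting the streptavidin-only scavenger bead signal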
# Target sequence (Q99759 whole entry, looked up): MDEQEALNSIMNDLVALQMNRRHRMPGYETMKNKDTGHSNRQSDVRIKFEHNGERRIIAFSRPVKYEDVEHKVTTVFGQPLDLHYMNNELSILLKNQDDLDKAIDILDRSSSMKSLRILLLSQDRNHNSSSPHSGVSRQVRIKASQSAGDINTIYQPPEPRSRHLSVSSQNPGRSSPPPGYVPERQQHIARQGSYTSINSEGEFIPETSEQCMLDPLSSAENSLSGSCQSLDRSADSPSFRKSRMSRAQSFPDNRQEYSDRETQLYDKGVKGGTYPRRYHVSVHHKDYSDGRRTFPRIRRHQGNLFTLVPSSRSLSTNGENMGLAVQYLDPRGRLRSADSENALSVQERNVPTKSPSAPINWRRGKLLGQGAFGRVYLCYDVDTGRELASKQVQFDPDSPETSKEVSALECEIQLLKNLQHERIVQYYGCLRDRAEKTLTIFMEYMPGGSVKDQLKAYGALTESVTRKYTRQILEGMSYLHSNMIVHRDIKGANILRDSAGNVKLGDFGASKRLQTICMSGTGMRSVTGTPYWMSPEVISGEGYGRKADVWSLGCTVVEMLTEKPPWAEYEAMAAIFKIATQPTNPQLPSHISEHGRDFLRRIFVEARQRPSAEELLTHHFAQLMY
# Hits are given with their value; n = inactive; x = no result given; [ ] = remark or other dose.
SMILES,Dynein transport,MEKK2 WT-MEK5,ATG4B inh,B2AR ag,MEKK2 mut-MEK5,MEKK3 PB1 HTS
Nc1oc2ccccc2c(=O)c1C=O,n,n,n,n,n,n
COC(=O)/C=C\C(C#N)(C#N)N=Cc1ccc(OC)cc1,x,x,n,47.1,x,x
Clc1nc(N2CCOCC2)ncc1Br,n,-4.0,n,n,n,n
O=C(N/N=C/c1ccc(OC(=O)c2ccc(Br)cc2)cc1)c1ccncc1,x,61[inhibitor],n,n,n,66[inhibitor]
Cc1cccc(C)c1OCC(=O)N=Nc1c(O)[nH]c2ccc(Br)cc12,n,x,n,n,x,x
Cc1onc(-c2c(F)cccc2Cl)c1C(=O)OCC(=O)NC(N)=O,n,n,n,n,n,n
Cc1ccc(OCc2cc(C(=O)N(C)CCc3ccccn3)no2)cn1,x,n,n,n,n,n
Fc1ccc(CNCc2ccco2)cc1,x,n,n,n,n,n
Cc1ccc(C2N(C)c3ccccc3-c3nc4ccccc4n32)o1 (stereo unspecified),n,n,n,n,n,n
O=C1C2CCCN2c2ccc(S(=O)(=O)N3CCOCC3)cc2N1Cc1cccc(C(F)(F)F)c1 (stereo unspecified),n,-8.0,x,x,n,n
CN(C)CCN(C(=O)c1ccc2ccccc2c1)c1nc2ccc(Br)cc2s1,x,144.0,n,n,n,n
Cc1ccc(N2CC(C(=O)N3CCC(C(=O)NCCCOC(C)C)CC3)CC2=O)cc1 (stereo unspecified),x,n,n,n,n,n
Oc1[nH]c(=S)sc1/C=C1\C(c2ccccc2)=Nc2ccccc21,n,n,99.4,n,n,n
Cc1nc2nc(SCC(=O)N3CCOCC3)nn2c(C)c1Cc1c(F)cccc1Cl,n,2.0[inhibitor],n,n,n,2.0[inhibitor]
O=C1NC(=S)SC1=Cc1ccccc1Cl,x,x,n,n,x,x
Cc1ccc2cc(/C=C/C(=O)c3ccco3)c(Cl)nc2c1,n,n,n,56,n,n
COc1ccc(C(=O)COc2ccc3ccc(=O)oc3c2)c(OC)c1,x,n,n,51,n,n
CCC(=O)Nc1cccc(C2=NOC3(C2)C[C@@H](C(N)=O)N(C(=O)CC)C3)c1 (stereo partly specified),n,n,n,n,n,n
COc1ccc(CC(=O)N/N=C/c2cccnc2)cc1OC,x,n,n,n,n,n
CCOCCCNC(=O)CN(c1cc([N+](=O)[O-])ccc1OC)S(C)(=O)=O,n,n,n,n,n,n
COc1ccc(NC2CCCN(C(=O)CSc3ccccc3)C2)cc1OC (stereo unspecified),x,n,n,n,n,n
CN(C)C(CNC(=S)Nc1cccc(Cl)c1)c1cccnc1 (stereo unspecified),n,n,n,n,n,n
COc1cc(/C=C/C(=O)Nc2ccc(N3CCCCC3)c(S(=O)(=O)Nc3ccccc3Cl)c2)cc(OC)c1OC,n,32,n,n,n,n
CC(=C/C(=O)O)/C=C/c1ccc([N+](=O)[O-])cc1,n,n,n,52,n,n
CCCc1cc(CN(C)C(=O)CC2C(=O)NCCN2Cc2ccccc2C)[nH]n1 (stereo unspecified),x,n,n,n,n,n
SMILES,Dynein transport,MEKK2 WT-MEK5,ATG4B inh,B2AR ag,MEKK2 mut-MEK5,MEKK3 PB1 HTS
Cc1cc(=O)oc2cc(OCc3ccc(C(=O)OCC(=O)Nc4ccc(N(C)C)cc4)cc3)ccc12,n,n,n,49.1,n,n
COc1ccc(C2C(C(=O)Nc3cc(C)on3)c3ccccc3C(=O)N2C)cc1 (stereo unspecified),n,n,n,n,n,n
Cc1ccccc1CNC(=O)c1ccccc1N(C)S(=O)(=O)c1ccccc1,x,n,n,n,n,n
N=C1/C(=C\c2ccc(-c3cccc(Cl)c3)o2)C(=O)N=C2SC=C(c3ccccc3)N12,n,n,n,57,n,n
Cc1cc(=O)n2c3ccccc3n(CC(O)CN3CCN(CCO)CC3)c2c1C#N (stereo unspecified),n,n,n,n,n,n
CCN(CC)CCN(C(=O)/C=C/c1cccs1)c1nc2ccc(C)cc2s1,x,160.0,n,n,n,n
O=C(Cn1ncc(Cl)c(Cl)c1=O)NCC1CCCCC1,-6.2,n,n,60,n,n
O=C(COC(=O)C1CC(O)CN1C(=O)Oc1ccccc1)c1ccc(Br)cc1 (stereo unspecified),n,n,n,n,n,n
COc1cc2oc3ccc(C#Cc4ccccn4)cc3c(=O)c2cc1OC,x,n,n,70.6,n,n
N=c1c2c(ncn1CCCO)Oc1cc(O)ccc1C2c1ccccc1 (stereo unspecified),n,-4.0,n,n,n,n
Cc1cc(C)nc(SCC(=O)NNS(=O)(=O)c2ccc(C#N)cc2)n1,x,x,n,n,x,x
COc1ccc(CCNC(=O)COC(=O)c2cncc(Br)c2)cc1OC,x,x,n,n,x,x
